Test results taken from ChEMBL document CHEMBL1165882, “Synthesis and modulation properties of imidazo[4,5-b]pyridin-7-one and indazole-4,7-dione derivatives towards the Cryptosporidium parvum CpABC3 transporter” (Eur J Med Chem, 2010).
pKi: −log10 of the molar value.

What was measured:
[1] = system: Cryptosporidium parvum; test: Binding affinity to Cryptosporidium parvum recombinant H6-NBD1 of ABC3 transporter expressed in Escherichia coli BL21(DE3) assessed as intrinsic fluorescence quenching at 100 uM relative to control
Procedure, shortened: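 His6-tagged NBD1 purified on Ni-NTA, dialyzed against 50 mM Tris pH 7.3/100 mM KCl/0.02% HECAMEG/20% glycerol. Protein 0.25–0.5 μM in 50 mM Tris pH 7.3, 100 mM KCl, 0.02% HECAMEG; compounds 100 μM from DMSO stocks (≤2.5% DMSO), 30 min at 20 ± 2 °C. Excitation 295 nm, emission 328 nm; % of dialysis-buffer/solvent control; triplicates, 3 separate experiments.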

[2] = Inhibition of Cryptosporidium parvum recombinant H6-NBD1 of ABC3 transporter ATPase activity expressed in Escherichia coli BL21(DE3) after 10 mins; settings: for pKi: read-out: Ki
Procedure, shortened: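 Purified His6-NBD1 (2.5 μM final) incubated 10 min at 37 °C in 50 mM Tris pH 7.3, 100 mM KCl, 4 mM MgCl2, 0.02% HECAMEG with serially diluted compounds at various ATP concentrations. Reaction products quantified in triplicate by reverse-phase HPLC, detection at 254 nm; inhibition type and Ki by non-linear regression.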

| Structure (SMILES) | Activity [1] [%] | pKi [2] | Ki [2] |
| --- | --- | --- | --- |
| CC(=O)[C@H]1CC[C@H]2[C@@H]3CCC4=CC(=O)CC[C@]4(C)[C@H]3CC[C@]12C | 71.7 |  |  |
| CC(C)(C)OC(=O)NCCCn1ccc(=O)c2c1ncn2Cc1ccccc1 | 96.1 | 3.27 |  |
| Nc1ncnc2c1ncn2[C@@H]1O[C@H](COP(=O)(O)OP(=O)(O)OP(=O)(O)O)[C@H]2OC3(O[C@H]21)C([N+](=O)[O-])=CC(=[N+]([O-])[O-])C=C3[N+](=O)[O-] (some centres undefined) [TNP-ATP] | 33.1 | 4.44 |  |
| O=C1C=CC(=O)c2c1cnn2Cc1ccccc1 | 22.9 |  |  |
| CC(C)(C)OC(=O)NCCCCCCn1ccc(=O)c2c1ncn2Cc1ccccc1 | 60.8 |  | Not Active |
| Cc1nc(Cn2ncc3c2C(=O)C=CC3=O)cs1 | 21.6 | 3.94 |  |
| CCOC(=O)Cn1ccc(=O)c2c1ncn2Cc1ccccc1 | 85.5 |  |  |
| CCOC(=O)C(C)n1ccc(=O)c2c1ncn2Cc1ccccc1 (racemic) | 69.3 | 3.63 |  |
| CCOC(=O)CCCn1ccc(=O)c2c1ncn2Cc1ccccc1 | 80.1 |  |  |
